Values after ≈ are worked out from the molar mass of the structure shown.
How the values were obtained:
Pseudomonas aeruginosa [1] = experiment: Growth inhibition of Pseudomonas aeruginosa at 30 ug/ml; format: functional; details: read-out: GI
[2] = Selectivity index, ratio of GI50 for human HCT116 cells to MIC90 for Mycobacterium tuberculosis H37Ra ATCC 25177 active stage; format: toxicity, cell-based, HCT-116; details: read-out: Selectivity Index
In short: (§1)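 Cytotoxicity was measured on human MCF-7, HCT116 and THP-1 cells by MTT assay, with paclitaxel as reference. GI50 is the concentration inhibiting 50% of cell growth. The selectivity index is GI50 for the given cell line divided by MIC90 for the given mycobacterial strain and stage.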

Staphylococcus aureus [3] = experiment: Growth inhibition of Staphylococcus aureus at 10 ug/ml; format: functional; details: read-out: GI
[4] = Selectivity index, ratio of GI50 for human MCF7 cells to MIC90 for Mycobacterium tuberculosis H37Ra ATCC 25177 active stage; format: toxicity, cell-based; details: read-out: Selectivity Index; in short: as §1
[5] = Cytotoxicity against human HCT116 cells by MTT assay; format: toxicity, cell-based, HCT-116; details: for GI90: hct-116
[6] = Selectivity index, ratio of GI50 for human THP1 cells to MIC90 for Mycobacterium bovis BCG ATCC 35743 active stage; format: toxicity, cell-based, THP-1; details: read-out: Selectivity Index; in short: as §1
[7] = Selectivity index, ratio of GI50 for human HCT116 cells to MIC90 for Mycobacterium bovis BCG ATCC 35743 active stage; format: toxicity, cell-based, HCT-116; details: read-out: Selectivity Index; in short: as §1
[8] = Antitubercular activity against Mycobacterium tuberculosis H37Ra ATCC 25177 active stage measured on day 8 by XTT reduction menadione based two-fold dilution assay; format: functional; details: ATCC 25177, 192 h
In short: (§2)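 M. tuberculosis H37Ra ATCC 25177 was exposed to 0.7–100 μg/mL in two-fold steps (0.7, 1.5, 3.1 … 100). Active stage was read after 8 days and dormant stage after 12 days of incubation. Inhibition was read by XTT reduction menadione assay (XRMA), absorbance 470 nm. MIC90 is the concentration giving ≥90% inhibition (µg/mL).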

[9] = Selectivity index, ratio of GI50 for human THP1 cells to MIC90 for Mycobacterium tuberculosis H37Ra ATCC 25177 active stage; format: toxicity, cell-based, THP-1; details: read-out: Selectivity Index; in short: as §1
[10] = Selectivity index, ratio of GI50 for human MCF7 cells to MIC90 for Mycobacterium tuberculosis H37Ra ATCC 25177 dormant stage; format: toxicity, cell-based; details: read-out: Selectivity Index
In short: (§3)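 Cytotoxicity was measured on human MCF-7, HCT116 and THP-1 cells by MTT assay, with paclitaxel as reference. The selectivity index is GI50 for the given cell line divided by MIC90 for the given mycobacterial strain and stage.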

Staphylococcus aureus [11] = experiment: Growth inhibition of Staphylococcus aureus at 30 ug/ml; format: functional; details: read-out: GI
Staphylococcus aureus [12] = experiment: Growth inhibition of Staphylococcus aureus at 3 ug/ml; format: functional; details: read-out: GI
In short: (§4)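 Screened against Gram-negative E. coli and P. aeruginosa and Gram-positive S. aureus and B. subtilis. Compound was tested at 3 µg/ml, and the read-out is percent growth inhibition.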

[13] = Cytotoxicity against human THP1 cells by MTT assay; format: toxicity, cell-based, THP-1; details: for GI90: thp-1
Escherichia coli [14] = experiment: Growth inhibition of Escherichia coli at 3 ug/ml; format: functional; details: read-out: GI; in short: as §4
[15] = Selectivity index, ratio of GI50 for human MCF7 cells to MIC90 for Mycobacterium bovis BCG ATCC 35743 active stage; format: toxicity, cell-based; details: read-out: Selectivity Index; in short: as §1
Bacillus subtilis [16] = experiment: Growth inhibition of Bacillus subtilis at 3 ug/ml; format: functional; details: read-out: GI; in short: as §4
Escherichia coli [17] = experiment: Growth inhibition of Escherichia coli at 30 ug/ml; format: functional; details: read-out: GI
[18] = Antitubercular activity against Mycobacterium tuberculosis H37Ra ATCC 25177 dormant stage infected in human THP1 cells measured on day 12 by nitrate reductase assay; format: functional, THP-1; details: ATCC 25177, 288 h
[19] = Selectivity index, ratio of GI50 for human THP1 cells to MIC90 for Mycobacterium bovis BCG ATCC 35743 dormant stage; format: toxicity, cell-based, THP-1; details: read-out: Selectivity Index; in short: as §3
Escherichia coli [20] = experiment: Growth inhibition of Escherichia coli at 10 ug/ml; format: functional; details: read-out: GI
[21] = Antitubercular activity against Mycobacterium bovis BCG ATCC 35743 dormant stage measured on day 12 by nitrate reductase based two-fold dilution assay; format: functional, Mycobacterium bovis BCG str. ATCC 35743; details: Mycobacterium tuberculosis variant bovis BCG, ATCC 35743, 288 h
Bacillus subtilis [22] = experiment: Growth inhibition of Bacillus subtilis at 10 ug/ml; format: functional; details: read-out: GI
Pseudomonas aeruginosa [23] = experiment: Growth inhibition of Pseudomonas aeruginosa at 10 ug/ml; format: functional; details: read-out: GI
[24] = Selectivity index, ratio of GI50 for human HCT116 cells to MIC90 for Mycobacterium tuberculosis H37Ra ATCC 25177 dormant stage; format: toxicity, cell-based, HCT-116; details: read-out: Selectivity Index; in short: as §3
[25] = Selectivity index, ratio of GI50 for human HCT116 cells to MIC90 for Mycobacterium bovis BCG ATCC 35743 dormant stage; format: toxicity, cell-based, HCT-116; details: read-out: Selectivity Index; in short: as §3
[26] = Selectivity index, ratio of GI50 for human THP1 cells to MIC90 for Mycobacterium tuberculosis H37Ra ATCC 25177 dormant stage; format: toxicity, cell-based, THP-1; details: read-out: Selectivity Index; in short: as §3
[27] = Antitubercular activity against Mycobacterium tuberculosis H37Ra ATCC 25177 active stage infected in human THP1 cells measured on day 8 by nitrate reductase assay; format: functional, THP-1; details: ATCC 25177, 192 h
[28] = Antitubercular activity against Mycobacterium tuberculosis H37Ra ATCC 25177 dormant stage measured on day 12 by XTT reduction menadione based two-fold dilution assay; format: functional; details: ATCC 25177, 288 h; in short: as §2
Pseudomonas aeruginosa [29] = experiment: Growth inhibition of Pseudomonas aeruginosa at 3 ug/ml; format: functional; details: read-out: GI; in short: as §4
[30] = Cytotoxicity against human MCF7 cells by MTT assay; format: toxicity, cell-based; details: for GI90: mcf7
[31] = Antitubercular activity against Mycobacterium bovis BCG ATCC 35743 active stage measured on day 8 by nitrate reductase based two-fold dilution assay; format: functional, Mycobacterium bovis BCG str. ATCC 35743; details: Mycobacterium tuberculosis variant bovis BCG, ATCC 35743, 192 h
Bacillus subtilis [32] = experiment: Growth inhibition of Bacillus subtilis at 30 ug/ml; format: functional; details: read-out: GI
[33] = Selectivity index, ratio of GI50 for human MCF7 cells to MIC90 for Mycobacterium bovis BCG ATCC 35743 dormant stage; format: toxicity, cell-based; details: read-out: Selectivity Index; in short: as §3

Q: For C/C(=N\Nc1nc(-c2ccccc2)cs1)c1sc(C)nc1C, which inhibition of growth at 30 µg/mL (Pseudomonas aeruginosa [1]) is on record?
A: The inhibition of growth at 30 µg/mL was 82.4%.

Q: What about the selectivity ratio [2] of the same compound?
A: The selectivity ratio was 4.

Q: And the inhibition of growth at 10 µg/mL (Staphylococcus aureus [3])?
A: The inhibition of growth at 10 µg/mL was 82.8%.

Q: And the selectivity ratio [4]?
A: The selectivity ratio was 4.

Q: What about the GI50 ([5]; HCT116 cells) of the same compound?
A: The GI50 was over 100 µg/mL.

Q: And the GI90 [5]?
A: Its GI90 is over 100 µg/mL.

Q: And the selectivity ratio [6]?
A: Its selectivity ratio is 2.

Q: And the selectivity ratio [7]?
A: The selectivity ratio was 2.

Q: What about the IC50 [8] of the same compound?
A: Its IC50 is 0.82 µg/mL (≈ 2.5 µM).

Q: And the MIC90 [8]?
A: Its MIC90 is 25.3 µg/mL (≈ 77.1 µM).

Q: What about the selectivity ratio [9] of the same compound?
A: The selectivity ratio was 4.

Q: And the selectivity ratio [10]?
A: Its selectivity ratio is 6.

Q: And the inhibition of growth at 30 µg/mL (Staphylococcus aureus [11])?
A: Its inhibition of growth at 30 µg/mL is 81.3%.

Q: What about the inhibition of growth at 3 µg/mL (Staphylococcus aureus [12]) of the same compound?
A: Its inhibition of growth at 3 µg/mL is 80.7%.

Q: What about the GI50 ([13]; THP1 cells) of the same compound?
A: The GI50 was over 100 µg/mL.

Q: And the GI90 [13]?
A: The GI90 was over 100 µg/mL.

Q: And the inhibition of growth at 3 µg/mL (Escherichia coli [14])?
A: Its inhibition of growth at 3 µg/mL is 81.8%.

Q: What about the selectivity ratio [15] of the same compound?
A: Its selectivity ratio is 2.

Q: What about the inhibition of growth at 3 µg/mL (Bacillus subtilis [16]) of the same compound?
A: The inhibition of growth at 3 µg/mL was 79.2%.

Q: What about the inhibition of growth at 30 µg/mL (Escherichia coli [17]) of the same compound?
A: Its inhibition of growth at 30 µg/mL is 82.3%.

Q: What about the MIC90 [18] of the same compound?
A: The MIC90 was 23.4 µg/mL (≈ 71.3 µM).

Q: What about the selectivity ratio [19] of the same compound?
A: The selectivity ratio was 26.

Q: And the inhibition of growth at 10 µg/mL (Escherichia coli [20])?
A: The inhibition of growth at 10 µg/mL was 83.7%.

Q: What about the IC50 [21] of the same compound?
A: Its IC50 is 3.81 µg/mL (≈ 11.6 µM).

Q: What about the MIC90 [21] of the same compound?
A: Its MIC90 is 17.2 µg/mL (≈ 52.4 µM).

Q: And the inhibition of growth at 10 µg/mL (Bacillus subtilis [22])?
A: The inhibition of growth at 10 µg/mL was 81.5%.

Q: What about the inhibition of growth at 10 µg/mL (Pseudomonas aeruginosa [23]) of the same compound?
A: The inhibition of growth at 10 µg/mL was 84%.

Q: And the selectivity ratio [24]?
A: The selectivity ratio was 6.

Q: And the selectivity ratio [25]?
A: The selectivity ratio was 26.

Q: And the selectivity ratio [26]?
A: The selectivity ratio was 6.

Q: What about the MIC90 [27] of the same compound?
A: Its MIC90 is 32.5 µg/mL (≈ 99.1 µM).

Q: And the IC50 [28]?
A: Its IC50 is 2 µg/mL (≈ 6.09 µM).

Q: And the MIC90 [28]?
A: The MIC90 was 16.5 µg/mL (≈ 50.1 µM).

Q: And the inhibition of growth at 3 µg/mL (Pseudomonas aeruginosa [29])?
A: The inhibition of growth at 3 µg/mL was 81.8%.

Q: What about the GI50 ([30]; MCF7 cells) of the same compound?
A: The GI50 was over 100 µg/mL.

Q: What about the GI90 [30] of the same compound?
A: Its GI90 is over 100 µg/mL.

Q: What about the IC50 [31] of the same compound?
A: Its IC50 is 11.6 µg/mL (≈ 35.4 µM).

Q: And the MIC90 [31]?
A: Its MIC90 is 40.4 µg/mL (≈ 123 µM).

Q: And the inhibition of growth at 30 µg/mL (Bacillus subtilis [32])?
A: Its inhibition of growth at 30 µg/mL is 79.9%.

Q: And the selectivity ratio [33]?
A: The selectivity ratio was 26.

Q: What does the source list for CC(=O)O[C@H]1C(=O)[C@@]2(C)[C@H]([C@H](OC(=O)c3ccccc3)[C@]3(O)C[C@H](OC(=O)[C@H](O)[C@@H](NC(=O)c4ccccc4)c4ccccc4)C(C)=C1C3(C)C)[C@]1(OC(C)=O)CO[C@@H]1C[C@@H]2O [PACLITAXEL]?
A: GI90 [5]: 5.21 µg/mL (≈ 6.1 µM); GI90 [13]: 5.814 µg/mL (≈ 6.81 µM); GI90 [30]: 0.075 µg/mL (≈ 0.0878 µM)

Q: For CO[C@H]1/C=C/O[C@@]2(C)Oc3c(C)c(O)c4c(O)c(c(/C=N/N5CCN(C)CC5)c(O)c4c3C2=O)NC(=O)/C(C)=C\C=C\[C@H](C)[C@H](O)[C@@H](C)[C@@H](O)[C@@H](C)[C@H](OC(C)=O)[C@@H]1C [RIFAMPIN], which GI90 [5] is on record?
A: The GI90 was over 100 µg/mL.

Q: What about the IC50 [8] of the same compound?
A: Its IC50 is 0.51 µg/mL (≈ 0.62 µM).

Q: What about the MIC90 [8] of the same compound?
A: Its MIC90 is 0.51 µg/mL (≈ 0.62 µM).

Q: What about the GI90 [13] of the same compound?
A: Its GI90 is over 100 µg/mL.

Q: And the MIC90 [18]?
A: Its MIC90 is 0.7 µg/mL (≈ 0.851 µM).

Q: And the IC50 [21]?
A: Its IC50 is 0.81 µg/mL (≈ 0.984 µM).

Q: And the MIC90 [21]?
A: The MIC90 was 0.81 µg/mL (≈ 0.984 µM).

Q: And the MIC90 [27]?
A: The MIC90 was 0.5 µg/mL (≈ 0.608 µM).

Q: And the IC50 [28]?
A: The IC50 was 0.75 µg/mL (≈ 0.911 µM).

Q: And the MIC90 [28]?
A: The MIC90 was 0.75 µg/mL (≈ 0.911 µM).

Q: And the GI90 [30]?
A: The GI90 was over 100 µg/mL.

Q: And the IC50 [31]?
A: The IC50 was 0.45 µg/mL (≈ 0.547 µM).

Q: What about the MIC90 [31] of the same compound?
A: Its MIC90 is 0.45 µg/mL (≈ 0.547 µM).
